The values that follow come from ChEMBL document CHEMBL1154236, “Monoterpenes from Paeonia albiflora and their inhibitory activity on nitric oxide production by lipopolysaccharide-activated microglia” (J Nat Prod, 2009).

Data set [1] has as its system N9. Put plainly: Antiinflammatory activity against mouse N9 cells assessed as inhibition of LPS-induced nitric oxide production after 48 hrs by Griess reaction relative to control. The following applies: Homo sapiens, N9, 48 h. Type of data set: functional, cell-based. An outline of the steps: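 Murine N9 microglia (IMDM, 5% heat-inactivated FBS, 2 mM L-glutamine, 5 × 10^-5 M 2-mercaptoethanol), 1 × 10^5 cells/well, precultured 24 h at 37 °C, 5% CO2. Then LPS 1 µg/mL plus compound (DMSO stock diluted in PBS pH 7.4, DMSO ≤0.1%) for 48 h. Supernatant nitrite read by Griess reagent, 15 min room temperature, A540. Expressed as % of LPS-only response. IC50 from linear/nonlinear regression, n = 3. Curcumin positive control.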
(In general: Griess reagent forms a coloured azo dye with nitrite.)

Data set [2] deals with N9. Put plainly: Cytotoxicity against LPS-stimulated mouse N9 cells at 1 to 30 uM after 48 hrs by MTT assay. The data set is classed as cell-based. Particulars: n9, 48 h. An outline of the steps:
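N9 microglia seeded at 5 × 10^4 cells/well and exposed to compounds with LPS (1 µg/mL) for 48 h. MTT 0.25 mg/mL then added for 3 h at 37 °C. Formazan dissolved in DMSO and absorbance read at 490 nm.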

In data set [3] the test system is N9. Put plainly: Antiinflammatory activity against mouse N9 cells assessed as LPS-induced nitric oxide production at 3 uM after 48 hrs by Griess reaction relative to control. Particulars: N9, 48 h.
Data set [4] has as its system N9. Kind of data set: Antiinflammatory activity against mouse N9 cells assessed as LPS-induced nitric oxide production at 30 uM after 48 hrs by Griess reaction relative to control. The following applies: N9, 48 h.
Data set [5] deals with N9. Kind of data set: Antiinflammatory activity against mouse N9 cells assessed as LPS-induced nitric oxide production at 1 uM after 48 hrs by Griess reaction relative to control. The following applies: N9, 48 h.
The test system of data set [6] is N9. Put plainly: Antiinflammatory activity against mouse N9 cells assessed as LPS-induced nitric oxide production at 10 uM after 48 hrs by Griess reaction relative to control. The following applies: N9, 48 h.

As a reminder, the IC50 is the midpoint of a concentration-inhibition curve.

For the compound `COC1O[C@@]2(C)CC(=O)[C@@H]3C[C@]2(O[C@@H]2O[C@H](CO)[C@@H](O)[C@H](O)[C@H]2O)[C@@]13COC(=O)c1ccccc1` (stereo partly specified), in the data set with N9 [1], the IC50 is above 100 µM.

In the case of `CO[C@H]1O[C@@]2(C)CC(=O)[C@H]3C[C@]2(O[C@@H]2O[C@H](CO[C@H]4O[C@@]5(C)CC(=O)[C@H]6C[C@]5(O[C@@H]5O[C@H](CO)[C@@H](O)[C@H](O)[C@H]5O)[C@]46COC(=O)c4ccccc4)[C@@H](O)[C@H](O)[C@H]2O)[C@]13COC(=O)c1ccccc1` [PAEONIDANIN D], the Activity entry with N9 [2] was “Toxic”. In addition, the NO production (% of LPS control) at 3 µM in the data set with N9 [3] worked out at 96.6%. In addition, the NO production (% of LPS control) at 30 µM in the data set on N9 [4] amounted to 77.1%. Also, the NO production (% of LPS control) at 1 µM in the data set on N9 [5] came to 112%. For the same compound, the NO production (% of LPS control) at 10 µM with N9 [6] came out at 83.5%.

In the case of `C[C@@]12C[C@@]3(O)O[C@@H](O1)[C@]1(COC(=O)c4ccccc4)[C@@H]3C[C@]12O[C@@H]1O[C@H](COC(=O)c2ccccc2)[C@@H](O)[C@H](O)[C@H]1O` [BENZOYLPAEONIFLORIN], the Activity result with N9 [2] is listed as “Toxic”. The NO production (% of LPS control) at 3 µM in the data set with N9 [3] stood at 81.4%. Also, in the data set on N9 [4], the NO production (% of LPS control) at 30 µM is 68.6%. In addition, the NO production (% of LPS control) at 1 µM in the data set with N9 [5] amounted to 86.3%. Besides, the NO production (% of LPS control) at 10 µM in the data set on N9 [6] amounted to 79.5%.

For the compound `C[C@@]12CC(=O)[C@H]3C[C@]1(O)O[C@H](O2)[C@@H]3COC(=O)c1ccccc1` [PAEONIFLORIGENONE], the Activity entry with N9 [2] is listed as “Toxic”. Also, the NO production (% of LPS control) at 3 µM in the data set with N9 [3] was 71.9%. Besides, the NO production (% of LPS control) at 30 µM in the data set on N9 [4] came to 26.7%. In addition, the NO production (% of LPS control) at 1 µM with N9 [5] was 92.6%. Further, the NO production (% of LPS control) at 10 µM in the data set with N9 [6] was 24.5%.
